Screening data: PubChem BioAssay, several laboratories
NR2E3 ag-1 – human photoreceptor-specific nuclear receptor agonism; Q9Y5X4; CHO-S Gal4-NCOR/VP16-NR2E3 two-hybrid, luciferase; inhibition of corepressor binding, % at 3.98 µM; 360,000 compounds, 0.35% hits;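 active means inhibition above the mean of all tested compounds plus 3 SD, cut at about 70% in these data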;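 further: 0% = DMSO with NR2E3 transfected cells and 100% = cells lacking NR2E3 construct; higher means lower luciferase signal from less NR2E3 corepressor binding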
Target sequence (Q9Y5X4 whole entry, looked up, the tested form may be a part): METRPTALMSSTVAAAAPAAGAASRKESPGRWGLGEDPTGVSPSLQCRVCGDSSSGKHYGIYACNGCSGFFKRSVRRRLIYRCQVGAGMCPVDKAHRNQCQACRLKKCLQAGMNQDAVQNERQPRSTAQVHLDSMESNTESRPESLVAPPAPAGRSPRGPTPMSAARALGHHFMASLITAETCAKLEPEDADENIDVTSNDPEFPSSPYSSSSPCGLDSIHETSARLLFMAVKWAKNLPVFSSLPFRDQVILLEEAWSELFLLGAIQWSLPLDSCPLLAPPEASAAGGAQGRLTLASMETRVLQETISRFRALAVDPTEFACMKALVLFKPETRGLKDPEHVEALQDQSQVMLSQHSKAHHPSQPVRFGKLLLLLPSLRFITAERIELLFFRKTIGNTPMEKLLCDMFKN
NR2F2 inh – NR2F2 (human) inhibition, primary screen; P24468; HEK293T NGFI-A luciferase reporter, luminescence; inhibition, % at 8.6 µM; 370,000 compounds, 0.7% hits; AID 686940;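 active means inhibition above a per-plate cutoff, mean inhibition of test wells between control levels plus 3 SD, cut at about 38% in these data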;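 further: cells cotransfected with COUP-TFII expression vector driving the NGFI-A reporter; 0% = median of COUP-TF2 test wells and 100% = reporter-only cells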
CHT inh – human CHT choline transport inhibition. 310,000 compounds, 0.86% hits. CHT-expressing cells, membrane potential dye, choline response; active compounds read low. B-score at 10 µM;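 active means B-score over 3 SD under the library average, and starting fluorescence ratio not unusually high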;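 further: choline stimulus applied at its EC90 after an EC20 pre-addition; B-score computed on integrated fluorescence ratio after choline addition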
NR2E3 ag-2 – activates human photoreceptor nuclear receptor NR2E3; Q9Y5X4; GST-NR2E3/biotin-RetCOR TR-FRET, 1536-well; inhibition of corepressor binding, % at 4.78 µM; 320,000 compounds, 0.12% hits;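 active means percent inhibition above the cutoff of mean plus 3 SD of all tested compounds, set per screening campaign, cut at about 20% in these data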;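 further: 0% = DMSO wells and 100% = biotin wells as full block of FRET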
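Material – GST-tagged NR2E3 plus biotinylated RetCOR corepressor · Quantity – NR2E3 fusion 1.35 nM · Times – 5 h incubation at 4 °C · Medium – pH 7.5 Tris-based buffer · Technique – TR-FRET, Eu(K)-anti-GST donor, streptavidin-D2 acceptor, ex 340, em 617/671 nm · Benchmarks – high control biotin, low control 0.6% DMSO · Format – 1536-well plates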
CHT allo act – allosterically activates the human high affinity choline transporter; Q9GZV3; CHT-expressing cells, membrane potential dye, choline EC20; active compounds read high; LV-AA mutant CHT in HEK293 cells; B-score at 10 µM; 310,000 compounds, 0.49% hits; AID 488977;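 active means initial fluorescence not abnormally high and integrated response B-score, plate-corrected, over 3 SD above library mean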
GalR3 antagonist – antagonists of human GalR3. O60755. HEK293 GalR3-CNG cAMP membrane potential fluorescence; galR3 body fused to GalR1 C-terminus. inhibition, % at 3 µM. 360,000 compounds, 0.44% hits;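 active means inhibition above the screen-wide average plus 3 SD, cut at about 13% in these data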;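 further: forskolin and galanin both at EC90 stimulate the cells; cAMP rise reported by CNG channel membrane potential dye signal; 0% = forskolin plus galanin with DMSO and 100% = forskolin alone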
Target sequence (O60755 1-299 limits assumed): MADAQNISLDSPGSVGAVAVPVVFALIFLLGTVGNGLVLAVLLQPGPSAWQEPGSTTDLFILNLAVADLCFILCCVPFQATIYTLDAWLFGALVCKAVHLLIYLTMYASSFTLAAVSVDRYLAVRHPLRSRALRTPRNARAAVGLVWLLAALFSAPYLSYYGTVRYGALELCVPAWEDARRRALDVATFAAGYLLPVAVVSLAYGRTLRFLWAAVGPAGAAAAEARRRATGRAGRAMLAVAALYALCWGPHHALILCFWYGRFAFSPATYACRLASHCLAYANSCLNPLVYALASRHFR
NR2E3 ag confirm – confirmation of human NR2E3 agonists; AID 624378; 2,300 compounds, 51% hits; inhibition, % at 3.98 µM; CHO-S mammalian two-hybrid NR2E3-NCOR, luciferase luminescence; shares compounds with NR2E3 ag-1;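 active means average inhibition above a cutoff equal to the mean inhibition of all tested compounds plus one SD, cut at about 70% in these data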;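 further: 0% = DMSO in NR2E3 cells and 100% = DMSO in cells lacking NR2E3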
GAL4-VP16 luc – counter-screen for NR2E3 agonists: GAL4-VP16 reporter inhibitors. 2,300 compounds, 29% hits. CHO-S GAL4-VP16 luciferase reporter, luminescence. shares compounds with NR2E3 ag-1. inhibition, % at 3.98 µM;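 active means mean inhibition above a cutoff equal to the average over all tested compounds plus one standard deviation, cut at about 70% in these data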;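 further: luciferase from a UAS reporter driven by GAL4-VP16 transactivation; 0% = DMSO with VP16-transfected cells and 100% = DMSO with cells lacking VP16; higher means less reporter light so more repression of VP16 activity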
GalR3 conf – GalR3 (human) antagonism, confirmation; HEK293 GalR3 CNG cAMP biosensor, membrane potential fluorescence; galR3 fused to GalR1 carboxy tail; challenged with forskolin and galanin at EC90; 1,600 compounds, 59% hits; AID 652245; shares compounds with GalR3 antagonist; inhibition, % at 3 µM;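 active means inhibition above the primary screen's cutoff, the mean inhibition of all screened compounds plus 3 SD, cut at about 13% in these data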;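 further: 0% = forskolin plus galanin and 100% = forskolin alone with DMSO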
CNG parental – parental cell agonism counter-screen for GalR3 antagonists. shares compounds with GalR3 antagonist. HEK293-CNG parental cells, cAMP membrane potential fluorescence; normalised: DMSO wells 0%, forskolin wells 100%. activation, % at 3 µM. 1,600 compounds, 10% hits. AID 652268; in the data active means activation above about 1.3%
Gal4-VP16 ctr – counter-screen for COUP-TFII antagonists: inhibitors of VP16; shares compounds with NR2F2 inh; HEK293 Gal4-VP16 luciferase reporter, luminescence; inhibition, % at 8.5 µM; 2,500 compounds, 25% hits; AID 687007; in the data active means inhibition above about 13%
COUP-TFII conf – confirmation of human COUP-TFII (NR2F2) inhibitors; shares compounds with NR2F2 inh; HEK293 NGFI-A luciferase reporter, luminescence; inhibition, % at 8.5 µM; 2,500 compounds, 45% hits; AID 687008;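 active means mean inhibition over three repeats above a set limit taken from the earlier primary screen, cut at about 38% in these data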;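 further: 100% = cells given the luciferase reporter alone without the COUP-TF2 vector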
Active calls of the source: *; i = inactive; . = no result given. An excerpt weighted towards active compounds, which were near 2.3% of everything screened.

SMILES	NR2E3 ag-1	NR2F2 inh	CHT inh	NR2E3 ag-2	CHT allo act	GalR3 antagonist	NR2E3 ag confirm	GAL4-VP16 luc	Gal4-VP16 ctr	COUP-TFII conf	others
OCCN1CCN(CC(O)COc2ccc(C34CC5CC(CC(C5)C3)C4)cc2)CC1 (stereo not given)	17	-4	i	5	i	-8	.	.	.	.
Cc1ccc(NC(=O)c2ccc(NS(=O)(=O)c3cccc4cccnc34)cc2)cc1	11	.	i	3	i	.	.	.	.	.
CCN(Cc1cn(Cc2ccccc2)nn1)S(=O)(=O)c1ccc(F)cc1Br	.	23	.	.	.	.	.	.	.	.
CC(=O)Nc1ccc(SCC(=O)c2cc(C)n(-c3ccccc3F)c2C)cc1	69	67*	i	4	i	-11	59	18	35*	64*
COc1ccc(NS(=O)(=O)c2cccc(NC(=O)c3ccc(Cl)nc3)c2)cc1	83*	75*	i	5	i	82*	84*	78*	3	66*	GalR3 conf=96*;CNG parental=0
CC(=O)Nc1ccc(SCC(=O)c2cc(C)n(Cc3cccs3)c2C)cc1	66	67*	i	1	i	2	54	2	12	73*
CCc1[nH]nc2c1C(c1cccnc1)C(C#N)=C(N)O2 (stereo not given)	-11	-5	i	-1	i	-1	.	.	.	.
O=C(CCCc1nc(-c2ccccc2Cl)no1)NC1CCCC1	62	73*	i	-1	i	-2	60	56	0	3
Cc1c(NC(=S)NC(=O)c2sc3ccccc3c2Cl)cccc1C(=O)O	-170	-73	i	2	i	-1	.	.	.	.
Cc1nc2sccn2c1-c1csc(NCc2ccccc2)n1	62	38*	i	1	i	-8	86*	71*	-16	21
Cc1ccc(-c2nn3c(C)nnc3s2)cc1NC(=O)c1ccc(-c2ccc(Cl)cc2Cl)o1	-18	23	i	-3	i	-7	.	.	.	.
CS(=O)(=O)N[C@@H]1C[C@@H]2O[C@H](CO)CC[C@@H]2O[C@@H]1CCc1ccc(-c2ccccc2F)cc1	.	15	.	.	.	.	.	.	.	.
N#Cc1c(N)n(C2OC(CO)C(O)C2O)c2ncnc(N)c12 (stereo not given)	89*	17	.	.	.	-2	96*	89*	.	.
Cn1nc(CC(=O)Nc2ccc(N3CCN(C(=O)OC(C)(C)C)CC3)cc2)c2ccccc2c1=O	76*	53*	i	-3	i	4	90*	79*	7	64*
COc1ccc(/C=C2/CSC/C(=C/c3ccc(OC)c(OC)c3)C2=O)cc1OC	64	73*	.	.	.	3	38	29	57*	97*
Cc1ccc[n+](CC(=O)c2ccccc2)c1	.	.	i	0	i	.	.	.	.	.
CCOC(=O)c1cnc(-n2nc(C)cc2C)nc1NC1CCCCC1	93*	77*	i	-1	i	34*	91*	66	-2	72*	GalR3 conf=73*;CNG parental=6.8*
CN(Cc1ccc(F)cc1)C(=O)c1cc(COc2ccc(-n3cncn3)cc2)on1	73*	19	i	.	i	-3	61	63	.	.
COC(=O)c1cc(-c2ccc(-c3ccccc3)c(F)c2)c(=O)n2c1CCC2	.	14	.	.	.	.	.	.	.	.
CC(=O)Nc1ccccc1OCC(=O)c1cc(C)n(Cc2cccs2)c1C	90*	73*	i	0	i	83*	93*	73*	2	81*	GalR3 conf=98*;CNG parental=0
COC1=CC(=O)c2nc(Cl)ccc2C1=O	64	38*	.	.	.	-10	36	33	35*	26
C=CCn1c(SCc2ccc(C#N)cc2)nnc1-c1cccc(Cl)c1	-10	-8	i	0	i	-4	.	.	.	.
CC1CCCN(c2ncnc3c2cnn3-c2ccc(Cl)cc2)C1 (stereo not given)	92*	100*	i	1	i	2	83*	69	90*	105*
CCc1ccccc1Nc1ncnc2ccccc12	-13	-10	i	-1	i	-5	.	.	.	.
Cn1ccnc1C(=O)O[C@@H]1CCC[C@@]2(C(=O)N(Cc3ccccc3)c3ccccc32)[C@H]1NC(=O)CCc1ccccc1	.	-14	.	.	.	.	.	.	.	.
SMILES	NR2E3 ag-1	NR2F2 inh	CHT inh	NR2E3 ag-2	CHT allo act	GalR3 antagonist	NR2E3 ag confirm	GAL4-VP16 luc	Gal4-VP16 ctr	COUP-TFII conf	others
O=C(c1ccccc1)N1CC[C@H]2[C@H](CCCN2Cc2cc(F)cc(F)c2)C1	.	9	.	.	.	.	.	.	.	.
C[C@@H]1C[C@H]2[C@@H](C)C(=O)N3[C@H](c4ccccc4)[C@H](C)C[C@H]3[C@@H](C)C(=O)N2[C@@H]1c1ccccc1	.	4	.	.	.	.	.	.	.	.
Cc1cc(C(=O)CSc2n[nH]c(N)n2)c(C)n1-c1ccccc1	-66	-22	i	1	i	-1	.	.	.	.
Cc1ccc(-n2c(-c3ccc(Br)cc3)c[n+]3c2CCc2ccc4cccnc4c2-3)cc1	83*	88*	i	-6	i	-2	99*	72*	33*	89*
COC(=O)Cc1ccc(NC(=O)c2ccc(C(C)(C)C)cc2)cc1	56	95*	i	0	i	11	58	49	83*	93*
C=C1C(=O)[C@@]23[C@H](O)C[C@@H]4C(C)(C)CC[C@H](O)[C@@]4(C)[C@@H]2CC[C@@H]1[C@H]3O	66	23	i	6	i	-3	-13	-92	.	.
